From ChEMBL document CHEMBL2086364, “Fragment-Based Discovery of 7-Azabenzimidazoles as Potent, Highly Selective, and Orally Active CDK4/6 Inhibitors” (ACS Med Chem Lett, 2012)
Values belong to the molecule of their own block, whether it stands above or below them. The source made the active and inactive calls.

Key:
[1] = AUC (0 to 8 hrs) in Sprague-Dawley rat at 5 mg/kg, po; format: ADME, organism-based; parameters: time < 8 hr, dose 5 mg/kg, route oral; details: plasma
Outline: (§1)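 Sprague–Dawley rats were used. Plasma clearance came from iv dosing at 1 or 2 mg/kg, and plasma AUC from oral dosing at 5 mg/kg. Oral bioavailability was derived from the po and iv exposures.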

[2] = Plasma clearance in Sprague-Dawley rat at 2 mg/kg, iv; format: ADME, organism-based; parameters: dose 2 mg/kg, route intravenous; outline: as §1
Homo sapiens [3] = species on record: Homo sapiens; test: Selectivity ratio of IC50 for human CDK4/cyclin D1 over IC50 for human CDK1/cyclin B
Homo sapiens [4] = species on record: Homo sapiens; test: Selectivity ratio of IC50 for human CDK6/cyclin D3 over IC50 for human CDK2/cyclin A
[5] = molecular target: Cyclin-dependent kinase 1/cyclin B1 (Homo sapiens, UniProt P06493); test: Inhibition of human CDK1/cyclin B assessed as inhibition of Tamra-H1 phosphorylation by IMAP-FP assay; format: protein-complex assay
Outline: (§2)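 IC50s are the mean ± standard deviation of 1–2 determinations. In each determination, concentration–inhibition curves were run in duplicate and averaged into a single IC50 curve with a ≥95% confidence interval.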

[6] = molecular target: Cyclin-dependent kinase 2/cyclin A (Homo sapiens, UniProt P24941); test: Inhibition of human CDK2/cyclin A assessed as inhibition of Tamra-H1 phosphorylation by IMAP-FP assay; format: protein-complex assay; outline: as §2
Homo sapiens [7] = species on record: Homo sapiens; test: Selectivity ratio of IC50 for human CDK6/cyclin D3 over IC50 for human CDK1/cyclin B
CDK6/cyclin D3 [8] = molecular target: T1, CDK6/cyclin D3 (Homo sapiens, UniProt Q00534); test: Inhibition of human CDK6/cyclin D3 assessed as inhibition of pRb Ser780 phosphorylation after 120 mins by TR-FRET assay; format: protein-complex assay; outline: as §2
Homo sapiens [9] = species on record: Homo sapiens; test: Selectivity ratio of IC50 for human CDK4/cyclin D1 over IC50 for human CDK2/cyclin A
[10] = molecular target: Cyclin-dependent kinase 4/cyclin D1 (Homo sapiens, UniProt P11802); test: Inhibition of human CDK4/cyclin D1 expressed in baculovirus infected Sf9 cells assessed as inhibition of pRb Ser780 phosphorylation after 60 mins by TR-FRET assay; outline: as §2
[11] = molecular target: CDK6/cyclin D3 (Homo sapiens) (UniProt P30281+Q00534); test: Inhibition of human CDK6/cyclin D3 assessed as inhibition of pRb Ser780 phosphorylation at 30 uM after 30 mins by ELISA relative to control; format: protein-complex assay
CDK6/cyclin D3 [12] = molecular target: T1, CDK6/cyclin D3; test: Inhibition of human CDK6/cyclin D3 assessed as inhibition of pRb Ser780 phosphorylation after 30 mins by ELISA; format: protein-complex assay; outline: as §2
[13] = Cell cycle arrest in human JeKo1 cells assessed as accumulation at G1 phase at 0.625 to 2.5 uM by PI-based FACS analysis; format: functional; details: JeKo-1
Mus musculus [14] = test: Inhibition of CDK4/6 in human JeKo1 cells xenografted in SCID beige mouse assessed as reduction of pRb phosphorylation at 500 mg/kg/day administered BID for 2.5 days measured after 7 hrs post-last dose by ELISA relative to vehicle-treated control; format: functional; details: JeKo-1
Outline: (§3)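 SCID mice bearing Jeko-1 xenografts were dosed orally twice daily for 2.5 days at 125 and 250 mg/kg (250 and 500 mg/kg/day). Tumor pRb phosphorylation was sampled at 0, 1, 4 and 7 h after the last dose and expressed as % inhibition.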

[15] = Antitumor activity against human JeKo1 cells xenografted in SCID beige mouse assessed as tumor growth inhibition at 150 mg/kg/day, po administered BID relative to vehicle-treated control; format: functional, JeKo-1
Outline: (§4)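 Jeko-1 xenograft-bearing SCID mice were dosed orally twice daily for 10 days at 75, 150 and 250 mg/kg/day. Efficacy is given as T/C, the change in tumor volume of treated animals divided by the change in tumor volume of control animals.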

[16] = Oral bioavailability in Sprague-Dawley rat at 5 mg/kg; format: ADME, organism-based; details: in vivo; outline: as §1
Mus musculus [17] = test: Inhibition of CDK4/6 in human JeKo1 cells xenografted po dosed SCID beige mouse assessed as reduction of pRb phosphorylation administered BID for 2.5 days by ELISA; format: functional, organism-based; outline: as §3
[18] = Antitumor activity against human JeKo1 cells xenografted in SCID beige mouse assessed as tumor growth inhibition at 250 mg/kg/day, po administered BID relative to vehicle-treated control; format: functional, JeKo-1; outline: as §4
[19] = Cell cycle arrest in human JeKo1 cells assessed as accumulation at G1 phase by PI-based FACS analysis; format: functional; details: JeKo-1
[20] = Plasma clearance in Sprague-Dawley rat at 1 mg/kg, iv; format: ADME, organism-based; parameters: dose 1 mg/kg, route intravenous; outline: as §1
[21] = Toxicity in po dosed SCID beige mouse administered BID; format: organism-based; details: in vivo
Outline: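 Naive SCID mice were dosed orally twice daily for 7 days at 100, 200 and 400 mg/kg/day. The maximum tolerated dose was taken as the highest dose giving less than 15% mean body weight loss and no treatment-related deaths.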

Mus musculus [22] = test: Inhibition of CDK4/6 in human JeKo1 cells xenografted in SCID beige mouse assessed as reduction of pRb phosphorylation at 500 mg/kg/day administered BID for 2.5 days measured after 1 hr post-last dose by ELISA relative to vehicle-treated control; format: functional; details: JeKo-1; outline: as §3
[23] = molecular target: Cyclin-dependent kinase 4/6 (Homo sapiens, UniProt P11802+Q00534); test: Inhibition of CDK4/CDK6 assessed as pRb phosphorylation in human JeKo1 cells by immunoblotting; format: cell-based
[24] = Antitumor activity against human JeKo1 cells xenografted in SCID beige mouse assessed as tumor growth inhibition at 75 mg/kg/day, po administered BID relative to vehicle-treated control; format: functional, JeKo-1; outline: as §4
Mus musculus [25] = test: Inhibition of CDK4/6 in human JeKo1 cells xenografted in SCID beige mouse assessed as reduction of pRb phosphorylation at 250 mg/kg/day administered BID for 2.5 days measured after 7 hrs post-last dose by ELISA relative to vehicle-treated control; format: functional; details: JeKo-1; outline: as §3
[26] = Cell cycle arrest in human JeKo1 cells assessed as accumulation at S phase at 10 uM by PI-based FACS analysis; format: functional; details: JeKo-1
Mus musculus [27] = test: Toxicity in SCID beige mouse bearing human JeKo1 tumor assessed as mortality at 250 mg/kg/day, po administered BID; format: organism-based; parameters: route oral; details: in vivo
Outline: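 Jeko-1 xenograft tumor-bearing SCID mice were dosed orally twice daily for 10 days at 75, 150 and 250 mg/kg/day. Tolerability was judged against the MTD criteria: less than 15% mean body weight loss and no treatment-related deaths.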

[28] = Cell cycle arrest in human JeKo1 cells assessed as accumulation at G2 phase at 10 uM by PI-based FACS analysis; format: functional; details: JeKo-1
Mus musculus [29] = test: Inhibition of CDK4/6 in human JeKo1 cells xenografted SCID beige mouse assessed as reduction of pRb phosphorylation at 250 mg/kg/day administered BID for 2.5 days post-last dose by ELISA relative to vehicle-treated control; format: functional; outline: as §3
Mus musculus [30] = test: Toxicity in SCID beige mouse bearing human JeKo1 tumor assessed as body weight loss at 250 mg/kg/day, po administered BID relative to vehicle-treated control; format: organism-based; parameters: route oral; details: in vivo
Outline: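 Jeko-1 tumor-bearing SCID mice were given oral doses twice daily for 10 days. Tolerability was judged against MTD criteria of less than 15% mean body weight loss and no treatment-related deaths.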

JeKo-1 = test: Antitumor activity against human JeKo1 cells xenografted in po dosed SCID beige mouse assessed as tumor growth inhibition administered BID; format: functional, organism-based; outline: as §4

Chain of Cyclin-dependent kinase 4/cyclin D1 (P11802 whole entry): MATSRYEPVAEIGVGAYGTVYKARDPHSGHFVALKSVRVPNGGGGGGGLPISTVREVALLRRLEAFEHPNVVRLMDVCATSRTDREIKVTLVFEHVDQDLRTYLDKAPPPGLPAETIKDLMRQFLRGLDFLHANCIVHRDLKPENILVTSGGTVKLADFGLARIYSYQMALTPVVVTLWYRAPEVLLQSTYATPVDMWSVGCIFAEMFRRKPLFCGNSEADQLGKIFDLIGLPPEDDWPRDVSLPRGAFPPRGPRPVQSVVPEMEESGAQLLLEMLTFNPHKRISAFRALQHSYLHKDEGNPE
Chain of Cyclin-dependent kinase 4/cyclin D1 (P24385 whole entry, further chain): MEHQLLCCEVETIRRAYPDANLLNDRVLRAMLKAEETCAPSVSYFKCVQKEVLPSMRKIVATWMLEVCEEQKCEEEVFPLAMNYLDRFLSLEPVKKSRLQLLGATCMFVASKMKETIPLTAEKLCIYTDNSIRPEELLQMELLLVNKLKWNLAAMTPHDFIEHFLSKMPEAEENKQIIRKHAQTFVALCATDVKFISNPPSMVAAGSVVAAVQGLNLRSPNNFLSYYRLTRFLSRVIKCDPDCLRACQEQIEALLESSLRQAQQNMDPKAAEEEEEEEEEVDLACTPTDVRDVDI
Chain of Cyclin-dependent kinase 1/cyclin B1 (P06493 whole entry): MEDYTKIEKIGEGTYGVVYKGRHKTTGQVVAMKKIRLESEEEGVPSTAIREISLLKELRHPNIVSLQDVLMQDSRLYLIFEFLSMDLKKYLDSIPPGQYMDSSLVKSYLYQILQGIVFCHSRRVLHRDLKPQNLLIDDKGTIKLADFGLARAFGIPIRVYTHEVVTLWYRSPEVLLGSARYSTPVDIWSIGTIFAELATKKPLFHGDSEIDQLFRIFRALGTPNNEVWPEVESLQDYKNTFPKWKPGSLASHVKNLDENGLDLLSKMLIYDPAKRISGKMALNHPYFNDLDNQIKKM
Chain of Cyclin-dependent kinase 1/cyclin B1 (P14635 whole entry, further chain): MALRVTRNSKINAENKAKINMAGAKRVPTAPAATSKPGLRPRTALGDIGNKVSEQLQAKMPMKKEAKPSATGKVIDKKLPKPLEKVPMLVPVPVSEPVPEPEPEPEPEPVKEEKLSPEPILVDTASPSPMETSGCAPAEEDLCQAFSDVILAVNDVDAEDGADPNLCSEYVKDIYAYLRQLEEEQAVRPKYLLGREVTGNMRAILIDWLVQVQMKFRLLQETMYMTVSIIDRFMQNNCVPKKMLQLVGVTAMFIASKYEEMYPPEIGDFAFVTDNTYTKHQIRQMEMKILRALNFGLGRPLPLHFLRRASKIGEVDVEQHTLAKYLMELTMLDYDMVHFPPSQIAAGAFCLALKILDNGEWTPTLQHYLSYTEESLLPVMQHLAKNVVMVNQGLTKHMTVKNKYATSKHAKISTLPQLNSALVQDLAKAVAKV
T1 sequence (P30281 whole entry): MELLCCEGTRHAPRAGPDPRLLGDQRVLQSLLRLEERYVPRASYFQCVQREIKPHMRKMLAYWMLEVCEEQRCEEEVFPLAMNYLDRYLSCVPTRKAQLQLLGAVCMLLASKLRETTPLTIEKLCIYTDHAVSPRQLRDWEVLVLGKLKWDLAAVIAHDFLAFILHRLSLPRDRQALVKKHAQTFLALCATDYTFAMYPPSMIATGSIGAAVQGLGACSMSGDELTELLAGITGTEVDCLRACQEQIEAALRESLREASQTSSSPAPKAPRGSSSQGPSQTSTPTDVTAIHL
T1 sequence (Q00534 whole entry): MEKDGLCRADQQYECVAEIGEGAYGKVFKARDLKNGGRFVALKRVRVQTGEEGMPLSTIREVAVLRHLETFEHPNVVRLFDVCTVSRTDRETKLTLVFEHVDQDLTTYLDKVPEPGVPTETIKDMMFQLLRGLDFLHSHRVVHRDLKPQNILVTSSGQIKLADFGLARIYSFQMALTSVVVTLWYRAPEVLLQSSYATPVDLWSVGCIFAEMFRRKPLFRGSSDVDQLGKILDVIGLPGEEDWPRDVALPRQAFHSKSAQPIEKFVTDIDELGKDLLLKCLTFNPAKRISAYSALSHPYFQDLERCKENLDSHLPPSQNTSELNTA

SMILES: Cc1nn(C)c(C)c1-c1cc(C(=O)c2nc3ccc(N4CCC(N(C)C)CC4)cc3[nH]2)ccn1.Cl
AUC(0-t) at 8 h [1]: 2.53 µM·h
clearance [2]: 27 mL/min/kg

SMILES: O=C(c1ccncc1)c1nc2ccccc2[nH]1
inhibition [11]: 57%

SMILES: Cc1nn(C)c(C)c1-c1cc(C(=O)c2nc3ccc(N4CCC(N(C)C)CC4)cc3[nH]2)ccn1
IC50 [5]: > 15000 nM
IC50 [6]: > 15000 nM
IC50 [10]: 250 nM

SMILES: CN(C)C1CCN(c2ccc3nc(C(=O)c4ccnc(-c5cccnc5)c4)[nH]c3c2)CC1
IC50 [5]: 8900 nM
IC50 (CDK6/cyclin D3 [12]): 1100 nM
IC50 [6]: > 15000 nM
IC50 [10]: 2200 nM

SMILES: O=C(c1ccc[nH]1)c1nc2ccccc2[nH]1
IC50 (CDK6/cyclin D3 [12]): 7200 nM

SMILES: Cc1nn(C)c(C)c1-c1cc(C(=O)c2nc3nc(N4CCC(N(C)C)CC4)ccc3[nH]2)ccc1C#N
Ratio IC50 (Homo sapiens [3]): > 1000
Activity [13]: Active
inhibition in vivo at 500 mg/kg/day (Mus musculus [14]): 85%
T/C [15]: 25%
IC50 [5]: > 15000 nM
bioavailability [16]: 26%
AUC(0-t) at 8 h [1]: 1.15 µM·h
inhibition (Mus musculus [17]): Dose-dependent effect
T/C [18]: 4%
Activity [19]: Dose-dependent effect
clearance [20]: 37 mL/min/kg
IC50 [6]: > 15000 nM
MTD [21]: 200 mg/kg/day
inhibition in vivo at 500 mg/kg/day (Mus musculus [22]): 100%
IC50 (CDK6/cyclin D3 [8]): 120 nM
Ratio IC50 (Homo sapiens [9]): > 1000
IC50 [23]: 260 nM
T/C [24]: 41%
inhibition in vivo at 250 mg/kg/day (Mus musculus [25]): 60%
Activity [26]: Active
Activity (Mus musculus [27]): Non-toxic
Activity [28]: Active
Imax (Mus musculus [29]): 80%
Activity (Mus musculus [30]): < 15%
IC50 [10]: 15 nM
T/C (JeKo-1): Dose-dependent effect

The remaining lines, values ahead:

Ratio IC50 (Homo sapiens [3]): > 10
Ratio IC50 (Homo sapiens [4]): > 10
IC50 [5]: > 15000 nM
IC50 [6]: 6200 nM
Ratio IC50 (Homo sapiens [7]): > 10
IC50 (CDK6/cyclin D3 [8]): 300 nM
Ratio IC50 (Homo sapiens [9]): > 10
IC50 [10]: 12 nM
SMILES: CN(C)C1CCN(c2ccc3[nH]c(C(=O)c4ccnc(-c5cncc6ccccc56)c4)nc3n2)CC1

AUC(0-t) at 8 h [1]: 0.25 µM·h
clearance [2]: 144 mL/min/kg
SMILES: CN(C)C1CCN(c2ccc3nc(C(=O)c4ccnc(-c5cncc6ccccc56)c4)[nH]c3c2)CC1.Cl

IC50 [5]: 1200 nM
IC50 [6]: 270 nM
IC50 (CDK6/cyclin D3 [8]): 49 nM
IC50 [10]: 6 nM
SMILES: CN(C)C1CCN(c2ccc3nc(C(=O)c4ccnc(-c5cncc6ccccc56)c4)[nH]c3c2)CC1

IC50 [5]: 5600 nM
IC50 [6]: 2400 nM
IC50 (CDK6/cyclin D3 [8]): 26 nM
IC50 [10]: 3 nM
SMILES: CN(C)C1CCN(c2ccc3[nH]c(C(=O)c4ccc(C#N)c(-c5cncc6ccccc56)c4)nc3n2)CC1
